For one compound, Activity, fold change (FC) and IC50 results are on record in ChEMBL document CHEMBL4321796, “Proteolysis Targeting Chimeras for the Selective Degradation of Mcl-1/Bcl-2 Derived from Nonselective Target Binding Ligands” (J Med Chem, 2019).

One test has as its system HeLa. In words: Induction of CRBN-mediated tubulin degradation in human HeLa cells at 10 uM incubated for 12 hrs by Western blot analysis. Format: cell-based. In short, it runs like this:
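HeLa cells (DMEM, 10% FBS, 37 °C, 5% CO2) treated 12 h with compound (10 µM, or 0–10 µM gradient; time course 0–24 h at 10 µM). Lysis in NP-40 buffer with protease inhibitors, equal protein loaded for SDS-PAGE and immunoblotting. Bands quantified relative to DMSO control. n=3 independent samples.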
Background: Immunoblotting shows a protein as a band on a membrane.

Test [1] addresses T1, Protein cereblon/Induced myeloid leukemia cell differentiation protein Mcl-1 (Homo sapiens, UniProt Q07820+Q96SW2). Kind of test: Induction of CRBN-mediated Mcl-1 degradation in human HeLa cells at 10 uM measured at 12 hrs by Western blot analysis relative to control. Format: cell-based. In short, it runs like this:
(§1)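 HeLa cells in DMEM with 10% FBS, exposed to 10 µM compound over a 0–24 h time course. Mcl-1 and Bcl-2 detected by immunoblot (NP-40 lysis, BCA-equalized SDS-PAGE, PVDF, ECL) and quantified relative to DMSO control; mean ± s.d., n=3 independent samples.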

The target of test [2] is T1, Protein cereblon/Induced myeloid leukemia cell differentiation protein Mcl-1. In words: Induction of CRBN-mediated Mcl-1 degradation in human HeLa cells after 12 hrs by Western blot analysis. Format: cell-based.
Test [3] deals with T2, Protein cereblon/Apoptosis regulator Bcl-2 (Homo sapiens, UniProt P10415+Q96SW2). Kind of test: Induction of CRBN-mediated Bcl-2 degradation in human HeLa cells assessed as relative abundance at 0.1 uM after 12 hrs by Western blot analysis (reference value: 1). Format: cell-based.
The target in test [4] is T1, Protein cereblon/Induced myeloid leukemia cell differentiation protein Mcl-1. In words: Induction of CRBN-mediated Mcl-1 degradation in human HeLa cells assessed as relative abundance at 10 uM measured at 20 hrs by Western blot analysis (reference value: 1). Format: cell-based. In short, it runs like this:
as §1

Test [5] shares this target. In words: Induction of CRBN-mediated Mcl-1 degradation in human HeLa cells at 10 uM pretreated with CRBN inhibitor pomalidomide followed by compound addition by Western blot analysis. Format: cell-based.
The target is the same in test [6]. Kind of test: Induction of CRBN-mediated Mcl-1 degradation in human HeLa cells at 10 uM by Western blot analysis. Format: cell-based. Particulars: TDE = time-dependent effect.
For test [7], the target named is Induced myeloid leukemia cell differentiation protein Mcl-1 (Homo sapiens, UniProt Q07820). Kind of test: Inhibition of biotinylated Bim peptide (81 to 106 residues) binding to His-tagged human Mcl-1 expressed in Escherichia coli BL21 (DE3) cells preincubated for 1 hr followed by biotinylated Bim peptide addition measured after 2 hrs by ELISA. In short, it runs like this: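 Inhibitor serially diluted (100–0.1 µM) from 10 mM DMSO stock, preincubated 1 h with 200 nM His-tagged protein in PBS (final DMSO 4%), then added 2 h to streptavidin plates holding biotin-Bim (plated at 0.09 mg/mL). Incubations at 4 °C. Detection with HRP anti-His, TMB 30 min, H2SO4 stop, A450. IC50 averaged from three independent experiments, with SD.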
In general terms: ELISA stands for enzyme-linked immunosorbent assay.

The target in test [8] is T1, Protein cereblon/Induced myeloid leukemia cell differentiation protein Mcl-1. In words: Induction of CRBN-mediated Mcl-1 degradation in human HeLa cells assessed as relative abundance at 10 uM measured at 8 hrs by Western blot analysis (reference value: 1). Format: cell-based. In short, it runs like this:
as §1

In test [9] the target is T2, Protein cereblon/Apoptosis regulator Bcl-2. Kind of test: Induction of CRBN-mediated Bcl-2 degradation in human HeLa cells assessed as relative abundance at 10 uM measured at 16 hrs by Western blot analysis (reference value: 1). Format: cell-based. In short, it runs like this: as §1
For test [10], the target named is T1, Protein cereblon/Induced myeloid leukemia cell differentiation protein Mcl-1. In words: Induction of CRBN-mediated Mcl-1 degradation in human HeLa cells assessed as relative abundance at 1 uM after 12 hrs by Western blot analysis (reference value: 1). Format: cell-based.
Test [11] has the same target. Kind of test: Induction of CRBN-mediated Mcl-1 degradation in human HeLa cells at 10 uM pretreated with proteasome inhibitor MG-132 followed by compound addition by Western blot analysis. Format: cell-based.
Test [12] deals with Protein cereblon/Bcl-2-like protein 1 (Homo sapiens) (UniProt Q07817+Q96SW2). Kind of test: Induction of CRBN-mediated Bcl-xl degradation in human HeLa cells at 10 uM incubated for 12 hrs by Western blot analysis. Format: cell-based.
For test [13], the target named is T2, Protein cereblon/Apoptosis regulator Bcl-2. In words: Induction of CRBN-mediated Bcl-2 degradation in human HeLa cells assessed as relative abundance at 3 uM after 12 hrs by Western blot analysis (reference value: 1). Format: cell-based.
In a further test the test system is NCI-H23. In words: Cytotoxicity against human H23 cells incubated for 24 hrs by CCK8 assay. Format: functional, cell-based. In short, it runs like this:
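H23 cells seeded at 4 × 10^4 per mL in RPMI with 10% FBS, L-glutamine and pen/strep. Treated 24 h at various concentrations or with DMSO vehicle (0.05%). Viability read by CCK8 and normalized against cell-free background and untreated cultures; mean ± s.e.m., n=3.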

The source made the active and inactive calls. The calls are words filed in the database; no cut-off is given here.

T1 sequence (Q07820 whole entry, looked up): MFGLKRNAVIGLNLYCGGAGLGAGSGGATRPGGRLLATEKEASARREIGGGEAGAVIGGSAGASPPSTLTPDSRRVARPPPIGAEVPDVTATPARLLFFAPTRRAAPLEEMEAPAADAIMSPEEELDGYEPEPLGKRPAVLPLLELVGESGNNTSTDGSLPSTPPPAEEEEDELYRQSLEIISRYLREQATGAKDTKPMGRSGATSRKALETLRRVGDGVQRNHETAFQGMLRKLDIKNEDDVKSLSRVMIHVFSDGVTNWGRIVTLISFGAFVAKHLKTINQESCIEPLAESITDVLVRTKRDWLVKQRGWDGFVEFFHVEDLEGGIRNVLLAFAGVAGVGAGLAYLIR
T1 sequence (Q96SW2 whole entry, looked up): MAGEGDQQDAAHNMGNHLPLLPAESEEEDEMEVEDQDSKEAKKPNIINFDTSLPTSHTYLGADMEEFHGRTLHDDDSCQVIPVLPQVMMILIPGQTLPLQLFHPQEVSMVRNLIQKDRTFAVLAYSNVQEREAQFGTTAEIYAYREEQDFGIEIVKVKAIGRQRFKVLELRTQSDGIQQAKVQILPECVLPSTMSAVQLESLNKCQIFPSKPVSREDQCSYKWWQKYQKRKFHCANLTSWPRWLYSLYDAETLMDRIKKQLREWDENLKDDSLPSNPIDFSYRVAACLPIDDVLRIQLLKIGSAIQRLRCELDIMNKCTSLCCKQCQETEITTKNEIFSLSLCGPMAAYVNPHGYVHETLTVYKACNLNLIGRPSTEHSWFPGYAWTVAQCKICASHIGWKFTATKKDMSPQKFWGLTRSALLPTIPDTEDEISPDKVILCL
T2 sequence (P10415 whole entry, looked up): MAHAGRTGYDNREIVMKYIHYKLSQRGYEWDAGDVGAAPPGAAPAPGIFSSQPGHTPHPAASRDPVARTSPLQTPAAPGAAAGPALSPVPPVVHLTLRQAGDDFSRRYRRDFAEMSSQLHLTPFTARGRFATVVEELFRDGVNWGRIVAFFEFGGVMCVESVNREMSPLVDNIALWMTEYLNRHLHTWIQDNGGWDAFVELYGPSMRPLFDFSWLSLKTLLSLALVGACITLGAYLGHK
T2 sequence (Q96SW2 whole entry, looked up): as the sequence (Q96SW2 whole entry, looked up) above
Sequence of Induced myeloid leukemia cell differentiation protein Mcl-1 (Q07820 whole entry, the tested form may be a part): as the sequence (Q07820 whole entry, looked up) above
Sequence of Protein cereblon/Bcl-2-like protein 1 (Homo sapiens) (Q07817 whole entry, looked up): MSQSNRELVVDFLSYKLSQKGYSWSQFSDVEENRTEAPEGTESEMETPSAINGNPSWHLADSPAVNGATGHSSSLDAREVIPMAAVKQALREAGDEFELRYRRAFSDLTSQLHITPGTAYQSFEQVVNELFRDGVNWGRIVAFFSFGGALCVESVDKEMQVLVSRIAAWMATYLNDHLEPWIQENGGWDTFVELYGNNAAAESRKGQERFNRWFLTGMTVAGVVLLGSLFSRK
Sequence of Protein cereblon/Bcl-2-like protein 1 (Homo sapiens) (Q96SW2 whole entry, looked up): as the sequence (Q96SW2 whole entry, looked up) above

The term IC50 denotes the concentration that inhibits the measured activity by half. On to `O=C(CCCCC(=O)NCCN1C(=O)c2cccc3c(Sc4ccc(Br)cc4)ccc(c23)C1=O)NCCCCCCNc1cccc2c1C(=O)N(C1CCC(=O)NC1=O)C2=O` (stereo not given), for which the outcome (in the test on HeLa; in test [5]; in [11]; in test [12]) was inactive. The Activity in test [1] was 80%; in test [2], “Dose-dependent effect”; in test [6], “Tde”. In addition, the fold change (FC) was 0.9 in test [3]; 0.8 in test [4]; 0.7 in test [8]; 1 in test [9]; 0.3 in test [10]; 1 in test [13]. The compound also yielded an IC50 in [7] of 780 nM. For the same compound, the result with NCI-H23 was Active.
